Data published in ChEMBL document CHEMBL1649277, “Inhibition of herpesvirus replication by 5-substituted 4'-thiopyrimidine nucleosides” (Antimicrob Agents Chemother, 2009).

What was measured:
Human gammaherpesvirus 4 = experiment: Antiviral activity against Epstein-Barr virus infected in human Akata cells assessed as decrease in viral DNA accumulation after 72 hrs; format: functional, organism-based; settings: human gammaherpesvirus 4, Akata
Summary of the method: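 Latent Akata cells in RPMI 1640 with 10% FBS were induced to productive infection with 50 μg/ml goat anti-human IgG, 4 × 10^4 cells per well, with compound at 100–0.032 μM. After 72 h, NaOH/NaCl denaturation was followed by nylon membrane blotting. Viral DNA was quantified by digoxigenin-labeled probe hybridization and anti-hapten antibody detection.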

Human gammaherpesvirus 8 = experiment: Antiviral activity against Human herpesvirus 8 infected in human BCBL1 cells assessed as decrease in viral DNA accumulation after 7 days; format: functional, organism-based; settings: Human gammaherpesvirus 8, BCBL1, 168 h
Summary of the method: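 BCBL1 cells in RPMI 1640 with 10% FBS were induced to lytic replication with phorbol 12-myristate 13-acetate (100 ng/ml final). Compound was tested in triplicate wells up to 100 μM for 7 days at 37°C. Total DNA was purified and viral DNA quantified by TaqMan qPCR. EC50 is the concentration giving 50% reduction of DNA accumulation.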

Human betaherpesvirus 5 [1] = experiment: Antiviral activity against human cytomegalovirus AD169 infected in HFF assessed as decrease in viral DNA accumulation after 8 to 10 days; format: functional, organism-based; settings: Human betaherpesvirus 5, AD169
[2] = Cytotoxicity against HFF after 3 days by MTS assay; format: cell-based; settings: human, HFF cells
Human alphaherpesvirus 2 [3] = experiment: Antiviral activity against HSV2 harboring frameshift mutation in TK infected in HFF after 3 days by plaque reduction assay; format: functional, organism-based; settings: Human alphaherpesvirus 2, 72 h
Summary of the method: (§1)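 Confluent HFF monolayers (passage <10) were infected in triplicate wells at 20–30 plaques per well, with 1 h adsorption and rocking every 15 min. Six serial dilutions (top 100 μM) were made in MEM with 2% FBS and pooled human immunoglobulin. Cells were incubated 3 days and stained with crystal violet. Plaques were counted, and EC50 was interpolated from plaque reduction.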

Human alphaherpesvirus 2 [4] = experiment: Antiviral activity against 4'-thioIDU-resistant HSV2 infected in HFF after 3 days by plaque reduction assay; format: functional, organism-based; settings: Human alphaherpesvirus 2, 72 h; summary of the method: as §1
Human alphaherpesvirus 2 [5] = experiment: Antiviral activity against HSV2 MS infected in HFF assessed as decrease in viral DNA accumulation after 3 days; format: functional, organism-based; settings: Human alphaherpesvirus 2, MS, 72 h
Human alphaherpesvirus 2 [6] = experiment: Antiviral activity against HSV2 MS infected in HFF after 3 days by plaque reduction assay; format: functional, organism-based; settings: Human alphaherpesvirus 2, MS, 72 h
Summary of the method: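 Confluent primary HFF monolayers (passage <10), triplicate wells, virus dosed at 20–30 plaques/well. Adsorption was 1 h with rocking every 15 min. Six serial dilutions, top 100 μM, were made in MEM with 2% FBS plus pooled human immunoglobulin. After 3 days, wells were stained with 0.1% crystal violet in 20% methanol and plaques counted microscopically. EC50 was interpolated.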

Human alphaherpesvirus 1 [7] = experiment: Antiviral activity against HSV1 E377 infected in HFF assessed as decrease in viral DNA accumulation after 3 days; format: functional, organism-based; settings: Human alphaherpesvirus 1, E377, 72 h
[8] = Antiviral activity against Human herpesvirus 6 GS infected in human HSB2 cells assessed as decrease in viral DNA accumulation after 7 days; format: functional, cell-based, Human herpesvirus 6 (strain GS); settings: Human betaherpesvirus 6A, HSB2, 168 h
Summary of the method: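 HSB-2 cells (2 × 10^4/well) in RPMI 1640 with 10% FBS were infected with HHV-6A strain GS, with compound dilutions in triplicate wells, at 37°C for 7 days. Total DNA was denatured and immobilized on nylon. Viral DNA accumulation was measured by digoxigenin-labeled DNA probe hybridization and anti-hapten antibody detection.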

Human alphaherpesvirus 3 = experiment: Antiviral activity against VZV Ellan infected in HFF assessed as decrease in viral DNA accumulation after 8 to 10 days; format: functional, organism-based; settings: Human alphaherpesvirus 3, Ellan
Human alphaherpesvirus 2 [9] = experiment: Selectivity ratio of EC50 for 4'-thioIDU-resistant HSV2 infected in HFF to EC50 for HSV2 MS infected in HFF; format: functional
[10] = Selectivity index, ratio of CC50 for HFF to EC50 for HSV2 MS infected in HFF
Human alphaherpesvirus 2 [11] = experiment: Antiviral activity against HSV2 AG-3 harboring TK Q105P mutant gene infected in HFF after 3 days by plaque reduction assay; format: functional, organism-based; settings: Human alphaherpesvirus 2, AG-3, 72 h; summary of the method: as §1
Human alphaherpesvirus 1 [12] = experiment: Antiviral activity against HSV1 B-2006 harboring frameshift mutation at Q185 in TK infected in HFF after 3 days by plaque reduction assay; format: functional, organism-based; settings: Human alphaherpesvirus 1, B-2006, 72 h; summary of the method: as §1
Human alphaherpesvirus 2 [13] = experiment: Antiviral activity against HSV2 11680 harboring TK R223H mutant gene infected in HFF after 3 days by plaque reduction assay; format: functional, organism-based; settings: Human alphaherpesvirus 2, 11680, 72 h; summary of the method: as §1
Human alphaherpesvirus 2 [14] = experiment: Antiviral activity against HSV2 13077 harboring TK R223H mutant gene infected in HFF after 3 days by plaque reduction assay; format: functional, organism-based; settings: Human alphaherpesvirus 2, 13077, 72 h; summary of the method: as §1
Human alphaherpesvirus 1 [15] = experiment: Antiviral activity against HSV1 E377 infected in HFF after 3 days by plaque reduction assay; format: functional, organism-based; settings: Human alphaherpesvirus 1, E377, 72 h; summary of the method: as §1
Human alphaherpesvirus 2 [16] = experiment: Antiviral activity against HSV2 12247 harboring TK C337Y mutant gene infected in HFF after 3 days by plaque reduction assay; format: functional, organism-based; settings: Human alphaherpesvirus 2, 12247, 72 h; summary of the method: as §1
Human alphaherpesvirus 1 [17] = experiment: Antiviral activity against HSV1 PAA5 harboring polymerase R842S mutant gene infected in HFF after 3 days by plaque reduction assay; format: functional, organism-based; settings: Human alphaherpesvirus 1, PAA5, 72 h; summary of the method: as §1
Human alphaherpesvirus 1 [18] = experiment: Antiviral activity against HSV1 SC16-S1 harboring TK A265T/C336Y mutant gene infected in HFF after 3 days by plaque reduction assay; format: functional, organism-based; settings: Human alphaherpesvirus 1, SC16-S1, 72 h; summary of the method: as §1
Human alphaherpesvirus 1 [19] = experiment: Antiviral activity against HSV1 DM2.1 harboring frameshift mutation in TK infected in HFF after 3 days by plaque reduction assay; format: functional, organism-based; settings: Human alphaherpesvirus 1, DM2.1, 72 h; summary of the method: as §1
HFF = experiment: Antiproliferative activity against HFF after 3 days by Coulter counting analysis; format: cell-based; settings: Homo sapiens, 72 h
Summary of the method: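 HFF seeded at 2.5 × 10^4 cells/well and allowed 24 h before compound dilutions in growth medium were added. Cells were incubated 72 h at 37°C, detached with trypsin-EDTA, and viable cells counted with a Coulter Counter in triplicate wells. The mean cell number gave the concentration reducing cell number by 50%.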

Human betaherpesvirus 5 [20] = experiment: Antiviral activity against human cytomegalovirus C8914-6 harboring UL97 I244V, L595F and UL54 L501F mutant gene infected in HFF after 8 to 10 days by plaque reduction assay; format: functional, organism-based; settings: Human betaherpesvirus 5, C8914-6
Summary of the method: (§2)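 Plaque reduction in confluent HFF with six serial dilutions (top 100 μM) and no immunoglobulin added. Virus was adsorbed 1 h on triplicate wells. Cells were incubated 8 days, stained with 0.017% neutral red in PBS, and plaques counted. EC50 is the concentration reducing plaque number by 50%.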

Human betaherpesvirus 5 [21] = experiment: Antiviral activity against human cytomegalovirus RC314 harboring UL97 K355M mutant gene infected in HFF after 8 to 10 days by plaque reduction assay; format: functional, organism-based; settings: Human betaherpesvirus 5, RC314; summary of the method: as §2
Human betaherpesvirus 5 [22] = experiment: Antiviral activity against human cytomegalovirus 759D100 harboring deletion mutation in UL97 gene and UL54 A987G mutant gene infected in HFF after 8 to 10 days by plaque reduction assay; format: functional, organism-based; settings: Human betaherpesvirus 5, 759D100; summary of the method: as §2
Human betaherpesvirus 5 [23] = experiment: Antiviral activity against human cytomegalovirus PFAB300 harboring UL54 L724V mutant gene infected in HFF after 8 to 10 days by plaque reduction assay; format: functional, organism-based; settings: Human betaherpesvirus 5, PFAB300; summary of the method: as §2
Human betaherpesvirus 5 [24] = experiment: Antiviral activity against human cytomegalovirus AD169 infected in HFF after 8 to 10 days by plaque reduction assay; format: functional, organism-based; settings: Human betaherpesvirus 5, AD169
Summary of the method: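 Plaque reduction on confluent HFF monolayers in triplicate wells: 1 h adsorption, then six serial compound dilutions (top 100 μM) in MEM with 2% FBS, no immunoglobulin. Incubation was 8 days for HCMV and 10 days for VZV. Plaques were stained with 0.017% neutral red in PBS and counted microscopically. EC50 was interpolated at 50% plaque reduction.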

Human betaherpesvirus 5 [25] = experiment: Antiviral activity against human cytomegalovirus VR4955 harboring UL54 T700A mutant gene infected in HFF after 8 to 10 days by plaque reduction assay; format: functional, organism-based; settings: Human betaherpesvirus 5, VR4955; summary of the method: as §2
Human betaherpesvirus 5 [26] = experiment: Antiviral activity against human cytomegalovirus 1117 harboring UL54 K513N mutant gene infected in HFF after 8 to 10 days by plaque reduction assay; format: functional, organism-based; settings: Human betaherpesvirus 5, 1117; summary of the method: as §2

EC50 (Human alphaherpesvirus 2 [6]) [µM]	Structure (SMILES)	CC50 at 72 h [2] [µM]	EC50 (Human alphaherpesvirus 2 [3]) [µM]	EC50 (Human alphaherpesvirus 2 [4]) [µM]	Ratio EC50 (Human alphaherpesvirus 2 [9])	Ratio CC50/EC50 [10]	IC50 (HFF) [µM]	also measured
0.9	Nc1ccn([C@@H]2S[C@H](CO)[C@@H](O)[C@@H]2O)c(=O)n1 [THIARABINE]	> 100	–	–	–	> 110	–	–
15	Nc1nc(=O)n([C@H]2C[C@H](O)[C@@H](CO)S2)cc1Br	> 100	–	–	–	> 6.7	> 100	–
0.2	Cc1cn([C@H]2C[C@H](O)[C@@H](CO)S2)c(=O)[nH]c1=O [4'-THIOTHYMIDINE]	> 100	–	–	–	> 500	< 0.03	–
4.8	O=c1[nH]c(=O)n([C@H]2C[C@H](O)[C@@H](CO)S2)cc1Br	> 100	–	–	–	> 21	–	–
–	Nc1nc2c(ncn2COC(CO)CO)c(=O)[nH]1 [GANCICLOVIR]	–	–	–	–	–	–	EC50 (Human betaherpesvirus 5 [20]): 53 µM; EC50 (Human betaherpesvirus 5 [21]): 44 µM; EC50 (Human betaherpesvirus 5 [22]): 230 µM; EC50 (Human betaherpesvirus 5 [23]): 9.8 µM; EC50 (Human betaherpesvirus 5 [24]): 3.3 µM; EC50 (Human betaherpesvirus 5 [25]): 7.2 µM; EC50 (Human betaherpesvirus 5 [26]): 15 µM
0.3	O=c1[nH]c(=O)n([C@H]2C[C@H](O)[C@@H](CO)S2)cc1C(F)(F)F	> 100	–	–	–	> 330	0.1	–

Structure (SMILES)	EC50 (Human alphaherpesvirus 2 [6]) [µM]	CC50 at 72 h [2] [µM]	EC50 (Human alphaherpesvirus 2 [3]) [µM]	EC50 (Human alphaherpesvirus 2 [4]) [µM]	Ratio EC50 (Human alphaherpesvirus 2 [9])	Ratio CC50/EC50 [10]	IC50 (HFF) [µM]	also measured
Nc1ccn(C[C@@H](CO)OCP(=O)(O)O)c(=O)n1.O.O [CIDOFOVIR]	9.5	> 100	1.2	4.7	1.3	–	–	EC50 (Human gammaherpesvirus 4): 0.48 µM; EC50 (Human gammaherpesvirus 8): 0.064 µM; EC50 (Human betaherpesvirus 5 [1]): 0.4 µM; EC50 (Human alphaherpesvirus 2 [5]): 5.1 µM; EC50 (Human alphaherpesvirus 1 [7]): 5.5 µM; EC50 [8]: 2.7 µM; EC50 (Human alphaherpesvirus 3): 0.5 µM
Nc1nc2c(ncn2COCCO)c(=O)[nH]1 [ACYCLOVIR]	3	> 444	> 100	> 440	>100	–	> 444	EC50 (Human alphaherpesvirus 2 [11]): 4.7 µM; EC50 (Human alphaherpesvirus 1 [12]): 4.4 µM; EC50 (Human alphaherpesvirus 2 [13]): 6.6 µM; EC50 (Human alphaherpesvirus 2 [14]): 4.9 µM; EC50 (Human alphaherpesvirus 1 [15]): 0.08 µM; EC50 (Human alphaherpesvirus 2 [16]): 9.6 µM; EC50 (Human alphaherpesvirus 1 [17]): 0.011 µM; EC50 (Human alphaherpesvirus 1 [18]): 0.6 µM; EC50 (Human alphaherpesvirus 1 [19]): 12 µM
O=c1[nH]c(=O)n([C@H]2C[C@H](O)[C@@H](CO)O2)cc1I [IDOXURIDINE]	2.4	–	78	> 100	42	–	–	–
O=C(O)P(=O)(O)O [FOSCARNET]	670	–	389	403	0.66	–	–	–
